{
  "source": "ChEMBL document CHEMBL1143502",
  "about": "“Fluorescent metal ion indicators based on benzoannelated crown systems: a green fluorescent indicator for intracellular sodium ions” (Bioorg Med Chem Lett, 2005)",
  "format_in_all_cases": "functional",
  "key": {"[1]": {"assay": "The in vitro binding constant in presence of K+ was reported", "summary_of_the_method": "(§1)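 Fluorescence titration in pH 7.0 buffer series (50 mM MOPS, pH set with tetramethylammonium hydroxide) containing 0–1000 mM of the monovalent cation (Li+, Na+, K+ or Rb+) at 20 °C. Kd (mM) was taken from the intensity change with cation concentration, alongside the response S = I[bound]/I[free].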"}, "[2]": {"assay": "The in vitro binding constant in presence of Li+ was reported", "summary_of_the_method": "as §1"}, "[3]": {"assay": "The in vitro binding constant in presence of Rb+ was reported", "summary_of_the_method": "as §1"}},
  "data": [
    {"smiles": "COC(=O)CN1CCOCCOCCOCCOc2cc(C3=C4C(C)=CC(C)=[N+]4[B-](F)(F)n4c(C)cc(C)c43)ccc21", "values": [
      {"measurement": "Kd", "setting": "[1]", "result": 170, "unit": "mM"}
    ]},
    {"smiles": "COC(=O)CN1CCOCCOCCOCCOc2cc(-c3c4cc(F)c(=O)cc-4oc4cc(O)c(F)cc34)ccc21", "values": [
      {"measurement": "Kd", "setting": "[2]", "result": 142, "unit": "mM"},
      {"measurement": "Kd", "setting": "[1]", "result": 291, "unit": "mM"},
      {"measurement": "Kd", "setting": "[3]", "result": 319, "unit": "mM"}
    ]},
    {"smiles": "COC(=O)CN1CCOCCOCCOc2cc(-c3c4cc(F)c(=O)cc-4oc4cc(O)c(F)cc34)ccc21", "values": [
      {"measurement": "Kd", "setting": "[2]", "result": 438, "unit": "mM"},
      {"measurement": "Kd", "setting": "[1]", "result": 978, "unit": "mM"},
      {"measurement": "Kd", "setting": "[3]", "result": 376, "unit": "mM"}
    ]},
    {"smiles": "COCCN1CCOCCOCCOCCOc2cc(-c3c4cc(F)c(=O)cc-4oc4cc(O)c(F)cc34)ccc21", "values": [
      {"measurement": "Kd", "setting": "[1]", "result": 269, "unit": "mM"}
    ]},
    {"smiles": "COC(=O)CN1CCOCCOCCOCCOc2cc(NC(=O)c3ccc(-c4c5cc(F)c(=O)cc-5oc5cc(O)c(F)cc45)c(C(=O)O)c3)ccc21", "values": [
      {"measurement": "Kd", "setting": "[2]", "result": 65, "unit": "mM"},
      {"measurement": "Kd", "setting": "[1]", "result": 144, "unit": "mM"},
      {"measurement": "Kd", "setting": "[3]", "result": 157, "unit": "mM"}
    ]},
    {"smiles": "COC(=O)CN1CCOCCOCCOCCOc2cc(-c3c4ccc(=[N+](C)C)cc-4oc4cc(N(C)C)ccc34)ccc21", "values": [
      {"measurement": "Kd", "setting": "[1]", "result": 254, "unit": "mM"}
    ]},
    {"smiles": "COC(=O)CN1CCOCCOCCOCCOCCOc2cc(-c3c4cc(F)c(=O)cc-4oc4cc(O)c(F)cc34)ccc21", "values": [
      {"measurement": "Kd", "setting": "[1]", "result": 11, "unit": "mM"},
      {"measurement": "Kd", "setting": "[3]", "result": 25, "unit": "mM"}
    ]}
  ]
}
